Data taken from PMC3103189 (Journal of Medicinal Chemistry, 2011).
Marks after values point to notes of the source that are not given here.

Experiments:
[1] = test system: E. coli S30 extract system (coupled transcription/translation); assay type: biochemical; conditions: relative to tetracycline
[2] = test system: S. aureus clinical isolates (n = 31); experiment: MIC50/MIC90 analysis, clinical isolates; assay type: cell-based, Staphylococcus aureus; conditions: n = 31 clinical isolates
[3] = test system: H. influenzae clinical isolates (n = 11); experiment: MIC50/MIC90 analysis, clinical isolates; assay type: cell-based, Haemophilus influenzae; conditions: n = 11 clinical isolates
[4] = test system: E. coli clinical isolates (n = 20); experiment: MIC50/MIC90 analysis, clinical isolates; assay type: cell-based, Escherichia coli; conditions: n = 20 clinical isolates
[5] = for Clobs / Vzobs: Sprague−Dawley rats, 1 mg/kg IV and 10 mg/kg PO, sterile water
[6] = test system: panel of Gram-positive and Gram-negative bacteria; experiment: MIC, summary statements over the panel; assay type: cell-based; conditions: read-out: MICs for the tetracycline-susceptible strains
How it was run: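 Broth microdilution MIC in liquid medium following CLSI methods. Medium was cation-adjusted Mueller Hinton broth, prepared fresh and held at 4 °C before testing, with defibrinated horse blood added as appropriate. Runs were accepted when comparator antibiotics fell within recommended quality-control ranges for the appropriate ATCC quality-control strains.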

[7] = test system: S. pneumoniae clinical isolates (n = 19); experiment: MIC50/MIC90 analysis, clinical isolates; assay type: cell-based, Streptococcus pneumoniae; conditions: n = 19 clinical isolates
[8] = test system: S. aureus ATCC 13709 (Smith); experiment: Mouse septicemia model, IV efficacy; assay type: in vivo; conditions: IV 1 h postchallenge, survival after 48 h
[9] = cited from earlier work

Structure (SMILES) | MIC range S. aureus [2] | MIC range H. influenzae [3] | Clobs [5] [mL/min/kg] | Vzobs [5] [L/kg] | further results
CN(C)[C@@H]1C(O)=C(C(N)=O)C(=O)[C@@]2(O)C(O)=C3C(=O)c4c(O)c(N)nc(Cl)c4C[C@H]3C[C@@H]12 [20j, 9-Amino-7-chloro-6-demethyl-6-deoxy-8-azatetracycline] | – | – | – | – | fold more potent than tetracycline in transcription/translation assay [1]: about 2 fold
CN(C)[C@@H]1C(O)=C(C(N)=O)C(=O)[C@@]2(O)C(O)=C3C(=O)c4c(O)cncc4C[C@H]3C[C@@H]12.Cl.Cl [20a, 6-Demethyl-6-deoxy-8-azatetracycline Dihydrochloride] | – | – | – | – | MIC [6]: 0.25 to 1 µg/mL
CN(C)[C@@H]1C(O)=C(C(N)=O)C(=O)[C@@]2(O)C(O)=C3C(=O)c4c(O)c(N)nc(F)c4C[C@H]3C[C@@H]12.Cl.Cl [20k, 9-Amino-6-demethyl-6-deoxy-7-fluoro-8-azatetracycline Dihydrochloride] | – | – | – | – | fold more potent than tetracycline in transcription/translation assay [1]: about 2 fold
CN(C)c1ncc(O)c2c1C[C@H]1C[C@H]3[C@H](N(C)C)C(O)=C(C(N)=O)C(=O)[C@@]3(O)C(O)=C1C2=O.Cl.Cl [20f, 6-Demethyl-6-deoxy-7-(dimethylamino)-8-azatetracycline Dihydrochloride] | ≤0.016−32 μg/mL | 0.063−4 μg/mL | 15.3 | 4.177 | MIC range S. pneumoniae [7]: ≤0.016−8 μg/mL; S. aureus PD50 [8]: <0.30 ^b mg/kg
CN(C)[C@@H]1C(O)=C(C(N)=O)C(=O)[C@@]2(O)C(O)=C3C(=O)c4c(O)cccc4[C@@](C)(O)[C@H]3C[C@@H]12 [tetracycline] | – | – | – | – | oral bioavailability in humans [9]: 50−70%

Continued, in another order:

MIC range S. aureus [2] | MIC range H. influenzae [3] | Clobs [5] [mL/min/kg] | Vzobs [5] [L/kg] | Structure (SMILES) | further results
≤0.016−1 μg/mL | 0.25−1 μg/mL | 15.5 | 6.119 | CN(C)c1cc(NC(=O)CNC(C)(C)C)c(O)c2c1C[C@H]1C[C@H]3[C@H](N(C)C)C(O)=C(C(N)=O)C(=O)[C@@]3(O)C(O)=C1C2=O [tigecycline, reference compound] | MIC range E. coli [4]: 0.125−2 μg/mL
0.063−4 μg/mL | 0.25−2 μg/mL | 3.37 | 1.256 | CN(C)CC(C)(C)CNc1nc(Cl)c2c(c1O)C(=O)C1=C(O)[C@]3(O)C(=O)C(C(N)=O)=C(O)[C@@H](N(C)C)[C@@H]3C[C@@H]1C2.Cl [24l, 7-Chloro-6-demethyl-6-deoxy-9-[[3-(dimethylamino)-2,2-dimethylpropyl]amino]-8-azatetracycline Trihydrochloride] | MIC range S. pneumoniae [7]: ≤0.016−0.063 μg/mL; MIC range E. coli [4]: 0.5−8 μg/mL; fold lower clearance than the other three compounds ([5]; Sprague-Dawley, rat, in vivo): 5 fold
